Data on 16 compounds can be found in ChEMBL document CHEMBL1144585, “Synthesis and evaluation of N-acetyl-L-tyrosine based compounds as PPARalpha selective activators” (Eur J Med Chem, 2007).

Molecules are shown by their SMILES.

Assay [1] deals with T1, Peroxisome proliferator-activated receptor alpha (Homo sapiens) (UniProt Q07869).
T1 sequence (whole entry): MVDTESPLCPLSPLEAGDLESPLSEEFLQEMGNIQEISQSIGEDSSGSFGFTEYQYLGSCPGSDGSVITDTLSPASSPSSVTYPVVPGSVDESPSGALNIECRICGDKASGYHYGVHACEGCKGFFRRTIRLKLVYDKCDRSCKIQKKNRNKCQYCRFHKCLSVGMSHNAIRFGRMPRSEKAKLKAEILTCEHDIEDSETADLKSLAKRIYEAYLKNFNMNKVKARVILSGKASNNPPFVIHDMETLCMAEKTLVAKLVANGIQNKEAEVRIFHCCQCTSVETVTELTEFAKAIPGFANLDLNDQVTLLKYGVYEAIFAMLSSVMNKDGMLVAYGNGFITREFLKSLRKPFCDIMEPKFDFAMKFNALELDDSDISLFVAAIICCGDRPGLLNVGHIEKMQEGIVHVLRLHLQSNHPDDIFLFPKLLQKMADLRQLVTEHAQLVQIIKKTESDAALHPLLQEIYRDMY
As to the kind of experiment: Agonist activity at human recombinant PPARalpha at 50 uM by GAL4 transactivation assay relative to control. The class given is functional. The procedure, abridged:
(§1)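 Cell-based transcription assay: cells transfected with a GAL4–PPAR chimeric receptor expression plasmid, with luciferase gene activation as the read-out. PPARα was tested at 50 µM against WY 14,643 as the reference. PPARγ was tested at 30 µM against rosiglitazone as the reference. Values are fold activation at the same concentration.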

Assay [2] has as its target T2, Peroxisome proliferator-activated receptor gamma (Homo sapiens) (UniProt P37231).
T2 sequence (whole entry): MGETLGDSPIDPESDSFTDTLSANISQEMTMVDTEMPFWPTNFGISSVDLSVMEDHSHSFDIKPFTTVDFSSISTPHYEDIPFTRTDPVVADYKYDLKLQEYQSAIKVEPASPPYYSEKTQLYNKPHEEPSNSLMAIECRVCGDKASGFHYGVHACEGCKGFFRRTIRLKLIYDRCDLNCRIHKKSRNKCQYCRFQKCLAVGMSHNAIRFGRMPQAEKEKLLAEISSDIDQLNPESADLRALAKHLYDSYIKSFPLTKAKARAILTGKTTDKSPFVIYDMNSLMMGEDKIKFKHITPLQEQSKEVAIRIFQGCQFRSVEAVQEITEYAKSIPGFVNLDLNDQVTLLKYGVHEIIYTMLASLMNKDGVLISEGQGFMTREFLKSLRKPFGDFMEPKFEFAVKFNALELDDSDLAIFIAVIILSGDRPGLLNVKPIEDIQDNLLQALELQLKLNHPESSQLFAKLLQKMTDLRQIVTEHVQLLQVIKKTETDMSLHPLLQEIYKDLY
As to the kind of experiment: Agonist activity at human recombinant PPARgamma at 30 uM by GAL4 transactivation assay relative to control. It counts as functional. The procedure, abridged: as §1

Turning to `CC(=O)N[C@@H](Cc1ccc(OCc2ccc(Cl)cc2)cc1)C(=O)O`, the Fold change in assay [1] turned out to be 3; in assay [2], 1.9. Regarding `Cc1cccc(Nc2cc(Cl)nc(SCC(=O)O)n2)c1C`, the Fold change in assay [1] was 4.2. Turning to `CC(=O)N[C@@H](Cc1ccc(OCCOc2ccc(C(=O)c3ccc(Cl)cc3)cc2)cc1)C(=O)O`, the figures for the Fold change in assay [1] and in assay [2] were 4.6 and 2.4, respectively. As to `CN(CCOc1ccc(CC2SC(=O)NC2=O)cc1)c1ccccn1` (stereo not given), in assay [2], the Fold change was 27.2. Take `CC(=O)N[C@@H](Cc1ccc(OCc2c3ccccc3cc3ccccc23)cc1)C(=O)O`: the Fold change in assay [1] was 3.1; in assay [2] it was 1.3. With `CCN(CCOc1ccc(C[C@H](NC(C)=O)C(=O)O)cc1)c1cccc(C)c1`, the results for the Fold change in assay [1] and in assay [2] were 3.2 and 1.4, respectively. As to `CC(=O)N[C@@H](Cc1ccc(OCCn2c3ccccc3c3ccccc32)cc1)C(=O)O`, the figures for the Fold change in assay [1] and in assay [2] were 3.4 and 4.2, respectively.

As to `CCOC(=O)[C@H](Cc1ccc(OCCN(CC)c2cccc(C)c2)cc1)NC(C)=O`, the Fold change in assay [1] was 2.9; in assay [2] it was 1.1. Consider `CCOC(=O)[C@H](Cc1ccc(OCc2c3ccccc3cc3ccccc23)cc1)NC(C)=O`, for which the Fold change turned out to be 2.3 in assay [1] and 0.8 in assay [2].

`CC(=O)N[C@@H](Cc1ccc(OCCC(=O)Nc2ccccc2C(F)(F)F)cc1)C(=O)O`: the Fold change in assay [1] stood at 2.5; in assay [2], 1.2. Regarding `COc1ccc(COc2ccc(C[C@H](NC(C)=O)C(=O)O)cc2)cc1`, the Fold change in assay [1] was 4.4; in assay [2], 5.4. In the case of `CCOC(=O)[C@H](Cc1ccc(OCc2ccc(OC)cc2)cc1)NC(C)=O`, the Fold change was determined as 2.4 in assay [1] and 1.3 in assay [2].

As for `CCOC(=O)[C@H](Cc1ccc(OCCn2c3ccccc3c3ccccc32)cc1)NC(C)=O`, the results for the Fold change in assay [1] and in assay [2] were 1.6 and 5.4, respectively. For `CCOC(=O)[C@H](Cc1ccc(OCCC(=O)Nc2ccccc2C(F)(F)F)cc1)NC(C)=O` the same measures were 1 and 1.8.

In the case of `CCOC(=O)[C@H](Cc1ccc(OCc2ccc(Cl)cc2)cc1)NC(C)=O`, the Fold change in assay [1] was found to be 2; in assay [2] it was 1. For `CCOC(=O)[C@H](Cc1ccc(OCCOc2ccc(C(=O)c3ccc(Cl)cc3)cc2)cc1)NC(C)=O` the same measures were 3.3 and 0.9.
